Source: ChEMBL document CHEMBL1154292, “Discovery and optimization of novel 4-[(aminocarbonyl)amino]-N-[4-(2-aminoethyl)phenyl]benzenesulfonamide ghrelin receptor antagonists” (Bioorg Med Chem Lett, 2009)

Key:
[1] = biological target: T1, Growth hormone secretagogue receptor type 1 (Homo sapiens, UniProt Q92847); assay: Inhibition of human GHS-R1a at 6.25 uM
[2] = biological target: T1, Growth hormone secretagogue receptor type 1; assay: Inhibition of human GHS-R1a
[3] = biological target: T1, Growth hormone secretagogue receptor type 1; assay: Agonist activity at human GHS-R1a assessed as maximum activation at 10 uM relative to ghrelin by aequorin assay; format: functional
Outline: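 Agonist mode of the hGHS-R1a aequorin bioluminescence assay. Compound tested up to a maximum of 10 μM. Peak response is expressed as maximum % activation relative to ghrelin. Values are means of two or three experiments.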

[4] = biological target: T2, Beta-3 adrenergic receptor (Homo sapiens, UniProt P13945); assay: Inhibition of human adrenergic beta3 receptor
[5] = biological target: T2, Beta-3 adrenergic receptor; assay: Agonist activity at human adrenergic beta3 receptor; format: functional
[6] = biological target: T1, Growth hormone secretagogue receptor type 1; assay: Antagonist activity at human GHS-R1a expressed in HEK293 cells assessed as inhibition of ghrelin-stimulated intracellular calcium mobilization; format: functional, cell-based
[7] = biological target: T1, Growth hormone secretagogue receptor type 1; assay: Displacement of [35S]MK0677 from human GHS-R1a
Outline: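 Competitive binding at GHS-R1a using [35S]-MK-0677 as the radiolabeled probe. IC50 values are means of two or three experiments.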

T1 sequence (Q92847 whole entry): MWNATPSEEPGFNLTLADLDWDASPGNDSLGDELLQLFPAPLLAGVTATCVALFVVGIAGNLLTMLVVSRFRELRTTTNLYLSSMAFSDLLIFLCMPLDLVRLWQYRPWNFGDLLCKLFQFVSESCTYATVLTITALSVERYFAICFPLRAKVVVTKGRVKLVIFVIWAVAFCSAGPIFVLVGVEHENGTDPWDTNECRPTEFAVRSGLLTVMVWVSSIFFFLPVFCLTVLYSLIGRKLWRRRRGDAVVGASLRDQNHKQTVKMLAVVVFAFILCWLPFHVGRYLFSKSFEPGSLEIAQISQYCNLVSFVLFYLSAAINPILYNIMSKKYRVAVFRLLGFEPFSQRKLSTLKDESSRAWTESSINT
T2 sequence (P13945 whole entry): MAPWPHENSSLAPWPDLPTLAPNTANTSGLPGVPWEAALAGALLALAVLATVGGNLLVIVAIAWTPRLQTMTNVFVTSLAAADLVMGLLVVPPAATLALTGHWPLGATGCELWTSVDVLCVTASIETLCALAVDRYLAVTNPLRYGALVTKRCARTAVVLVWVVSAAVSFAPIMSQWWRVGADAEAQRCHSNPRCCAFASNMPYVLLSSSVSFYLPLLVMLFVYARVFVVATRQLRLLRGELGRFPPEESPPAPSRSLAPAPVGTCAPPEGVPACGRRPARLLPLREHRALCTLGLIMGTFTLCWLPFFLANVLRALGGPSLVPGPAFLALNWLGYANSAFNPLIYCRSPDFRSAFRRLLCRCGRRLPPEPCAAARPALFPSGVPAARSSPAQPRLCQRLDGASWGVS

CCCCCCNC(=O)Nc1ccc(S(=O)(=O)Nc2ccc(CC)cc2)cc1
inhibition [1]: 47%

CCCCCCNC(=O)Nc1ccc(S(=O)(=O)Nc2cccc(CCCN)c2)cc1
IC50 [2]: 429 nM
Activity [3]: 51%

CCCCCCNC(=O)Nc1ccc(S(=O)(=O)Nc2ccc(CCN)cc2)cc1
IC50 [2]: 272 nM
Activity [3]: 5%

CC(C)(N)Cc1ccc(NS(=O)(=O)c2ccc(NC(=O)NCc3ccccc3)cc2)cc1
IC50 [2]: 128 nM
Activity [3]: 4%

CCCCCCNC(=O)Nc1ccc(S(=O)(=O)Nc2ccc(CC(C)(C)CN)cc2)cc1
IC50 [2]: 444 nM
Activity [3]: 2%

CCCCCNC(=O)Nc1ccc(S(=O)(=O)Nc2ccc(CC(C)(C)N)cc2)cc1
IC50 [2]: 241 nM
Activity [3]: 6%

CCNC(=O)Nc1ccc(S(=O)(=O)Nc2ccc(CC(C)(C)N)cc2)cc1
IC50 [2]: 5620 nM
Activity [3]: 4%

CCc1ccc(NC(=O)Nc2ccc(S(=O)(=O)Nc3ccc(CC(C)(C)N)cc3)cc2)cc1
IC50 [2]: 14 nM
Activity [3]: 1%

CCCCCCNC(=O)Nc1ccc(S(=O)(=O)Nc2ccc(CN)cc2)cc1
IC50 [2]: 1720 nM
Activity [3]: 5%

CC(C)(N)Cc1ccc(NS(=O)(=O)c2ccc(NC(=O)Nc3ccccc3)cc2)cc1
IC50 [2]: 263 nM
Activity [3]: 1%

Cc1ccccc1NC(=O)Nc1ccc(S(=O)(=O)Nc2ccc(CC(C)(C)N)cc2)cc1
IC50 [2]: 161 nM
Activity [3]: 1%

CC(C)(N)Cc1ccc(NS(=O)(=O)c2ccc(NC(=O)NCc3cccc4ccccc34)cc2)cc1
IC50 [2]: 21 nM

CCCCCCNC(=O)Nc1ccc(S(=O)(=O)Nc2ccc(CC(C)(C)N)cc2)cc1
IC50 [4]: 5200 nM
IC50 [2]: 46 nM
EC50 [5]: > 10000 nM
Activity [3]: 4%

CCCCCCNC(=O)Nc1ccc(S(=O)(=O)Nc2cccc(CCN)c2)cc1
IC50 [2]: 625 nM
Activity [3]: 13%

CCCCCCNC(=O)Nc1ccc(S(=O)(=O)Nc2ccccc2)cc1
IC50 [2]: 4300 nM

CCCNC(=O)Nc1ccc(S(=O)(=O)Nc2ccc(CC(C)(C)N)cc2)cc1
IC50 [2]: 1650 nM
Activity [3]: 1%

CCCCCCNC(=O)Nc1ccc(S(=O)(=O)Nc2ccc(CC(C)(C)NCC)cc2)cc1
IC50 [2]: 30 nM
Activity [3]: 1%

Cc1cccc(NC(=O)Nc2ccc(S(=O)(=O)Nc3ccc(CC(C)(C)N)cc3)cc2)c1
IC50 [2]: 69 nM
Activity [3]: 3%

CC(C)(N)Cc1ccc(NS(=O)(=O)c2ccc(NC(=O)NC(C)(C)c3cccc4ccccc34)cc2)cc1
IC50 [2]: 2 nM

CCCCCCCNC(=O)Nc1ccc(S(=O)(=O)Nc2ccc(CC(C)(C)N)cc2)cc1
IC50 [2]: 97 nM
Activity [3]: 3%

CCCCCCNC(=O)Nc1ccc(S(=O)(=O)Nc2ccc(CCCN)cc2)cc1
IC50 [2]: 108 nM
Activity [3]: 1%

CC(C)(N)Cc1ccc(NS(=O)(=O)c2ccc(NC(=O)NCCc3ccccc3)cc2)cc1
IC50 [2]: 138 nM
Activity [3]: 1%

Cc1ccc(NC(=O)Nc2ccc(S(=O)(=O)Nc3ccc(CC(C)(C)N)cc3)cc2)cc1
IC50 [2]: 77 nM
Activity [3]: 3%

CC(C)c1ccc(NC(=O)Nc2ccc(S(=O)(=O)Nc3ccc(CC(C)(C)N)cc3)cc2)cc1
IC50 [2]: 8 nM
Activity [3]: 0%

CCCCNC(=O)Nc1ccc(S(=O)(=O)Nc2ccc(CC(C)(C)N)cc2)cc1
IC50 [2]: 474 nM
Activity [3]: 1%

CCCCCCNC(=O)Nc1ccc(S(=O)(=O)Nc2ccc(CCC(C)(C)N)cc2)cc1
IC50 [2]: 310 nM
Activity [3]: 3%

CCCCCCNC(=O)Nc1ccc(S(=O)(=O)Nc2ccc(CC(C)(C)NCC(F)(F)F)cc2)cc1
IC50 [2]: 682 nM
Activity [3]: 1%

CC(C)NC(=O)Nc1ccc(S(=O)(=O)Nc2ccc(CC(C)(C)N)cc2)cc1
IC50 [2]: 846 nM
Activity [3]: 1%

CCCCCCNC(=O)Nc1ccc(S(=O)(=O)Nc2ccc(CC(C)(C)O)cc2)cc1
inhibition [1]: 48%

CCCCc1ccc(NC(=O)Nc2ccc(S(=O)(=O)Nc3ccc(CC(C)(C)N)cc3)cc2)cc1
IC50 [2]: 28 nM
Activity [3]: 1%

CCCCCCNC(=O)Nc1ccc(S(=O)(=O)Nc2ccc(CC(C)(C)NC[C@H](O)COc3ccc(O)cc3)cc2)cc1
IC50 [6]: 40 nM
IC50 [7]: 13 nM

CC(C)(N)Cc1ccc(NS(=O)(=O)c2ccc(NC(=O)Nc3ccc(C(C)(C)C)cc3)cc2)cc1
IC50 [2]: 16 nM
Activity [3]: 1%
